Reference: ChEMBL document CHEMBL1177852, “Design and preparation of aza-analogues of benzo[c]phenanthridine framework with cytotoxic and antiplasmodial activities” (Eur J Med Chem, 2010)

How the values were obtained:
Vero = experiment: Cytotoxicity against african green monkey Vero cells after 48 hrs by [3H]hypoxanthine incorporation assay; format: cell-based; settings: Chlorocebus sabaeus
How it was run: (§1)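 MCF7 and Vero cells cultured as for P. falciparum, but with 5% fetal calf serum in place of 5% human serum. Drugs added at various concentrations; growth measured by [3H]hypoxanthine incorporation after 48 h incubation.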

MCF7 = experiment: Cytotoxicity against human MCF7 cells after 48 hrs by [3H]hypoxanthine incorporation assay; format: functional, cell-based; how it was run: as §1
Plasmodium falciparum [1] = experiment: Antiplasmodial activity against chloroquine-sensitive Plasmodium falciparum F32 after 48 hrs; format: functional, organism-based; settings: F32, 48 h
How it was run: (§2)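 P. falciparum cultured by Trager–Jensen method with modifications; cultures synchronized by 5% D-sorbitol lysis. Parasites incubated with compound at increasing dilutions for 48 h; growth read out as [3H]hypoxanthine incorporation.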

Plasmodium falciparum [2] = experiment: Antiplasmodial activity against chloroquine-resistant Plasmodium falciparum FcB1/Columbia after 48 hrs; format: functional, organism-based; how it was run: as §2

Compound | IC50 (Vero) [µM] | IC50 (MCF7) [µM] | IC50 (Plasmodium falciparum [1]) [µM] | IC50 (Plasmodium falciparum [2]) [µM]
Cn1c(=O)c2ccccc2c2nc3ccccc3cc21 | 42 | 154 | 355 | 181
Cn1c(=O)c2ccccc2c2ccc3cnccc3c21 | 2.3 | 11.9 | 61 | 54.8
Cn1c(=O)c2ccccc2c2ccc3ncccc3c21 | 3.5 | 12.5 | 17.6 | 22.3
Cn1c(=O)c2ccccc2c2cc3ncccc3cc21 | 2.85 | 0.6 | 123 | 154
Cn1c(=O)c2ccccc2c2c3cccnc3ccc21 | 1.75 | 11.5 | 96.1 | 80.7
Cn1c(=O)c2ccccc2c2ccc3cccnc3c21 | 3.35 | 16.5 | 36.3 | 38.2
COc1cccc2c1C(=O)c1c(O)c3c(c(O)c1C2=O)C[C@@](O)(C(=O)CO)C[C@@H]3O[C@H]1C[C@H](N)[C@H](O)[C@H](C)O1 [DOXORUBICIN] | 7.4 | 0.41 | – | –
Cn1c(=O)c2ccccc2c2c3ccccc3ncc21 | 22.3 | 30.9 | 32.7 | 14.8
